EBV gp42 inh = inhibitors of Epstein-Barr virus glycoprotein 42 | inhibition, % (tested at 21.74 µM) | Q1HVG2 | Fluorescence polarization binding assay, mP read-out | 220,000 tested, 0.42% active; in the data active means inhibition above about 50%
Target sequence (Q1HVG2 whole entry, looked up): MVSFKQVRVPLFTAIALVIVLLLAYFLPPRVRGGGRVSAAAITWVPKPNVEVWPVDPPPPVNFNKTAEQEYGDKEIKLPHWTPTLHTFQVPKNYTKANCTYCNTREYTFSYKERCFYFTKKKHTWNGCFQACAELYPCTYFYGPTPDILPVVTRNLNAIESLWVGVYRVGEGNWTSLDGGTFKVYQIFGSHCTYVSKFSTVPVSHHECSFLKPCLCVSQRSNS
EBNA-1 inhibitor = blocks EBNA-1 binding to DNA; EBNA-1 DNA binding, fluorescence polarization; inhibition, % at 14.8 µM; 300,000 tested, 0.34% active; AID 1950; in the data active means inhibition above about 28%
MEX-5 binding = C. elegans MEX-5 TCR-2 RNA binding activity; Q9XUB2; MEX-5/FITC-TCR2 RNA binding, fluorescence polarization; active compounds read low; activity score (negative = inhibition of binding), % at 10 µM; 300,000 tested, 0.38% active;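 active means inhibition past about -25% in most replicates, and total fluorescence under double the plate's negative control median, limit read from the data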;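 further: 0% = DMSO and -100% = 5 µM competing unlabeled TCR2 RNA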
core dimer inh = blocks dimerization of HCV core protein; TR-FRET GST/Flag-core106 dimerization, 1536-well; inhibition, % at 5 µM; 300,000 tested, 0.33% active; AID 1899;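 active means inhibition above the mean of all tested compounds plus 3 SD, set per screening campaign, cut at about 45% in these data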
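Assay system: tagged HCV core106 pair (GST and Flag); medium: KF-containing HEPES buffer, pH 7.45, DTT, CHAPS, BSA; also added: Eu donor and XL665 acceptor anti-tag antibodies; dosing: 5 µM single dose; timing: compound-protein-antibody incubation 4 h at 22.5 °C; signal: TR-FRET 671 and 617 nm emission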
HCV NS3 hel inh = HCV NS3 helicase inhibition; NS3 helicase DNA unwinding, Cy5 molecular beacon fluorescence; inhibition, % at 10.9 µM; 290,000 tested, 0.56% active; AID 1800;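 active means inhibition above the mean of all tested compounds plus 3 SD, set per campaign, cut at about 35% in these data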;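 further: 0% = DMSO wells and 100% = thioflavine S control wells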
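System: HCV NS3 helicase fragment; control set: DMSO and thioflavine S; technique: Cy5 fluorescence at 0 and 60 min, beacon hairpin quenching; reagent: beacon DNA duplex substrate plus ATP; replicates: singlicate; schedule: 1 h reaction at 25 °C, ATP-initiated; medium: MOPS buffer pH 6.5 with MgCl2, DTT, Tween20, BSA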
ZTA counter = counter-screen for EBNA-1 inhibitors: inhibitors of Epstein-Barr virus ZTA. P03206. 320,000 tested, 0.15% active. ZTA-DNA binding, fluorescence polarization. inhibition, % at 11 µM. AID 2234; in the data active means inhibition above about 33%
Target sequence (P03206 whole entry, looked up): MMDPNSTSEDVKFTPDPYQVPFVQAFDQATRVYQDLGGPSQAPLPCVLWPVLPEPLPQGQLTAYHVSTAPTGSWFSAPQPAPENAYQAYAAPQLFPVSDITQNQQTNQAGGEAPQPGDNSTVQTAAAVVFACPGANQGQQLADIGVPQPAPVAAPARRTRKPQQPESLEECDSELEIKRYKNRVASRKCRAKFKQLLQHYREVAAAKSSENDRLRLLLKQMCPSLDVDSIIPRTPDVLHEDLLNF
NS3 helicase cf = HCV NS3 helicase inhibition, confirmation assay. shares compounds with HCV NS3 hel inh. NS3 helicase DNA unwinding, Cy5 molecular beacon fluorescence. inhibition, % at 10.9 µM. 1,600 tested, 31% active;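 active means inhibition above the mean of all tested compounds plus 3 SD, cutoff set per campaign, cut at about 36% in these data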
FID counter trip = displaces DNA intercalator in HCV helicase counter-screen; AID 1945; shares compounds with HCV NS3 hel inh; 1,600 tested, 4% active; inhibition, % at 7.9 µM; DNA fluorescent intercalator displacement, fluorescence; in the data active means inhibition above about 37%;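 further: 0% = vehicle and 100% = reference compound; higher means more displacement of ethidium bromide from the DNA hairpin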
FID counter DR = displaces fluorescent intercalator from DNA, HCV helicase counter-screen; 120 tested, under 10 active; fluorescent intercalator displacement from DNA, fluorescence; shares compounds with HCV NS3 hel inh; IC50, µM; call rule not given here
Starred values were filed as active, the others as inactive; ? = inconclusive; nt = not tested or not shown. This is a sample that favours compounds with a hit; in the whole collection about 1.7% have one here.

SMILES	EBV gp42 inh	EBNA-1 inhibitor	MEX-5 binding	core dimer inh	HCV NS3 hel inh	ZTA counter	NS3 helicase cf	FID counter trip	others
Cc1ccc(CNC(=O)CSc2ccsc2[N+](=O)[O-])cc1	3.7	-0.8	0.6	2.2	9.7	-8.9	nt	nt
COc1ccc(C(=O)CC(=O)C(=O)Nc2cc(C)ccc2C)cc1	nt	5.0	-0.1	12.8	30.1	7.4	nt	nt
CN(C(=O)c1cccc(S(=O)(=O)N2CCCC2)c1)C1CCCCC1	nt	nt	nt	nt	nt	-8.9	nt	nt
Cc1cc(C(=O)Cn2ncc(Cl)c(Cl)c2=O)c(C)n1CC(F)(F)F	-10.5	-0.5	2.3	31.7	56.9*	14.3	-12.5	-13.1
COc1ccc(Br)cc1C1Nc2cccc3cccc(c23)N1	nt	-4.5	-2.2	45.1	96.9*	5.5	-28.3	27.5
COCc1ccc(-c2ccc3c(c2)c(C#Cc2ccsc2)c(-c2cc(OC)cc(OC)c2)n3C)cc1	nt	nt	nt	nt	nt	-4.7	nt	nt
CCOC(=O)Cc1csc(NC(=O)COc2c(C)cccc2C)n1	-2.0	7.0	0.5	-0.9	-4.5	-16.4	nt	nt
CCOc1ccc(-c2cc(NC(=O)c3c(F)cccc3F)c(C(=O)O)s2)cc1	nt	nt	5.5	nt	32.0	nt	nt	nt
CC1CCCCC1NC(=O)COC(=O)c1c2c(nc3ccccc13)/C(=C/c1ccco1)CC2 (stereo unspecified)	9.8	9.9	-2.5	97.2*	46.6*	-10.1	97.0*	0.7	FID counter DR=>79.4
COc1ccc(S(=O)(=O)/N=C2/NC(=O)/C(=C/c3ccco3)S2)cc1	-7.5	5.6	-4.1	2.0	36.5*	10.6	78.2*	-2.3	FID counter DR=>79.4
N=C1/C(=C\c2coc3ccc(O)cc3c2=O)C(=O)N=C2SC=CN12	32.9	-4.2	?	8.2	15.6	13.4	nt	nt
Cc1ccccc1Nc1nnc(SCC(=O)NC(=O)Nc2ccc3c(c2)OCCO3)s1	-20.4	12.0	0.5	16.6	12.6	0.5	nt	nt
CC1(C)Cc2c(C#N)c(NCCc3ccccc3)nc(-c3ccco3)c2CO1	-21.2	11.1	-2.8	33.8	40.2*	7.4	62.9*	-19.4	FID counter DR=>79.4
Oc1ccc(N=Nc2cccc(C(F)(F)F)c2)cc1C=Nc1ccc(N2CCOCC2)cc1	8.3	-0.8	1.1	-3.0	45.5*	-2.9	1.0	39.4*
Cn1c(CC(=O)Nc2ccccc2F)nnc1SCC(=O)N1CCOCC1	nt	8.2	-3.0	-2.1	0.2	4.4	nt	nt
O=C(O)COc1ccccc1C(Nc1cccnc1)c1cc(Cl)c2cccnc2c1O (stereo unspecified)	-9.4	nt	-58.7*	nt	37.1*	nt	69.2*	80.7*
Cc1cc2cc(C(c3nnnn3Cc3ccco3)N3CCc4ccccc4C3)c(=O)[nH]c2cc1C (stereo unspecified)	-25.8	-6.7	-0.8	24.9	39.0*	-2.8	64.5*	-3.5	FID counter DR=>79.4
CCc1ccc(-n2c(SCC(=O)N3Cc4ccccc4CC3C(=O)O)nnc2-c2ccncc2)cc1 (stereo unspecified)	-18.3	6.1	0.5	6.4	41.9*	4.0	-26.2	-23.9
CCc1nnc(NS(=O)(=O)c2ccc(NC(=S)NC(=O)c3ccc(Br)cc3)cc2)s1	-1.9	-3.7	2.0	17.4	57.8*	20.3	48.9*	10.3
COc1cc(C=C(c2nc3ccccc3s2)c2nc3ccccc3s2)cc(OC)c1O	-21.0	-8.4	-0.7	16.3	38.6*	-4.1	-27.1	-7.8
COc1ccc(-n2c(O)c(/C=N/NS(=O)(=O)c3ccc(C)cc3)c3ccccc3c2=O)cc1OC	-22.1	7.6	5.1	0.5	7.1	7.8	nt	nt
Cn1ncc(N=Cc2c(O)ccc3ccccc23)c1C(=O)N1CCOCC1	nt	2.3	-10.6	-8.9	-3.5	-3.5	nt	nt
O=C(COC(=O)c1c2c(nc3ccccc13)/C(=C/c1ccco1)CC2)NC1CCCC1	83.4*	nt	0.4	nt	36.2*	nt	95.7*	15.0	FID counter DR=>79.4
Cc1nn(Cc2ccccc2)c(Cl)c1/C=C/C(=O)OCC(=O)N(C)C1CCS(=O)(=O)C1 (stereo unspecified)	-3.4	4.0	-1.2	0.2	46.4*	-2.8	-11.6	-19.7
CCOc1ccc(-n2c(C)cc(/C=C3/C(=N)N4C(=NC3=O)SN=C4S(C)(=O)=O)c2C)cc1	6.3	5.3	-13.5	29.1	37.9*	-1.1	83.7*	-8.9
